# In ChEMBL document CHEMBL5058577, “EUbOPEN Chemogenomics Library 2 (Multiplex)” (2022):
# Test system: HEK-293T
# Assay: Multiplex assay against HEK293T
# Assay type: toxicity, cell-based
# Settings: human
# How it was run: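 At seeding, live cells were stained with Hoechst33342, BioTracker Green Microtubule Cytoskeleton Dye, MitoTracker Red and Annexin V Alexa Fluor 680. After compound addition they were imaged on a CQ1 microscope at 37°C and 5% CO2, and CellPathfinder machine-learning gating sorted them into Hoechst high-intensity objects or normal cells, with normal cells further split into healthy, pyknosed or fragmented nuclei and pyknosed cells into mitotic or apoptotic. Tubulin, mitochondrial-mass and membrane-permeability phenotypes are given as per cents of cells with healthy nuclei.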
# [1] = 12 h, 1 µM, compound concentration 1 uM, replicate 1
# [2] = 12 h, 1 µM, compound concentration 1 uM, replicate 2
# [3] = 12 h, 10 µM, compound concentration 10 uM, replicate 1
# [4] = 12 h, 10 µM, compound concentration 10 uM, replicate 2
# [5] = 24 h, 1 µM, compound concentration 1 uM, replicate 1
# [6] = 24 h, 1 µM, compound concentration 1 uM, replicate 2
# [7] = 24 h, 10 µM, compound concentration 10 uM, replicate 1
# [8] = 24 h, 10 µM, compound concentration 10 uM, replicate 2
# [9] = 48 h, 1 µM, compound concentration 1 uM, replicate 1
# [10] = 48 h, 1 µM, compound concentration 1 uM, replicate 2
# [11] = 48 h, 10 µM, compound concentration 10 uM, replicate 1
# [12] = 48 h, 10 µM, compound concentration 10 uM, replicate 2
smiles,measurement,setting,value
Cl.Clc1ccc2nsnc2c1NC1=NCCN1 [TIZANIDINE HYDROCHLORIDE],Population Apoptotic (%),[1],39%
same,Population Fragmented Nuclei (%),[1],9%
same,Population Healthy Nuclei (%),[1],80%
same,Population Hoechst High Intensity Objects (%),[1],8%
same,Population Membrane Permeable-Phenotype (%),[1],0%
same,Population Mitochondria Different-Phenotype (%),[1],36%
same,Population Mitotic Cells (%),[1],60%
same,Population Normal (%),[1],91%
same,Population Pyknosed Nuclei (%),[1],9%
same,Population Tubulin-Different-Phenotype (%),[1],26%
same,Total Cell Count,[1],474
same,Population Apoptotic (%),[2],44%
same,Population Fragmented Nuclei (%),[2],2%
same,Population Healthy Nuclei (%),[2],83%
same,Population Hoechst High Intensity Objects (%),[2],9%
same,Population Mitochondria Different-Phenotype (%),[2],62%
same,Population Mitotic Cells (%),[2],55%
same,Population Normal (%),[2],90%
same,Population Pyknosed Nuclei (%),[2],13%
same,Population Tubulin-Different-Phenotype (%),[2],20%
same,Total Cell Count,[2],373
same,Population Apoptotic (%),[3],30%
same,Population Fragmented Nuclei (%),[3],9%
same,Population Healthy Nuclei (%),[3],80%
same,Population Hoechst High Intensity Objects (%),[3],6%
same,Population Membrane Permeable-Phenotype (%),[3],0%
same,Population Mitochondria Different-Phenotype (%),[3],45%
same,Population Mitotic Cells (%),[3],70%
same,Population Normal (%),[3],93%
same,Population Pyknosed Nuclei (%),[3],9%
same,Population Tubulin-Different-Phenotype (%),[3],32%
same,Total Cell Count,[3],450
same,Population Apoptotic (%),[4],46%
same,Population Fragmented Nuclei (%),[4],7%
same,Population Healthy Nuclei (%),[4],79%
same,Population Hoechst High Intensity Objects (%),[4],4%
same,Population Mitochondria Different-Phenotype (%),[4],67%
same,Population Mitotic Cells (%),[4],53%
same,Population Normal (%),[4],95%
same,Population Pyknosed Nuclei (%),[4],13%
same,Population Tubulin-Different-Phenotype (%),[4],27%
same,Total Cell Count,[4],343
same,Population Apoptotic (%),[5],32%
same,Population Fragmented Nuclei (%),[5],11%
same,Population Healthy Nuclei (%),[5],79%
same,Population Hoechst High Intensity Objects (%),[5],4%
same,Population Membrane Permeable-Phenotype (%),[5],0%
same,Population Mitochondria Different-Phenotype (%),[5],20%
same,Population Mitotic Cells (%),[5],67%
same,Population Normal (%),[5],95%
same,Population Pyknosed Nuclei (%),[5],8%
same,Population Tubulin-Different-Phenotype (%),[5],17%
same,Total Cell Count,[5],597
same,Population Apoptotic (%),[6],45%
same,Population Fragmented Nuclei (%),[6],10%
same,Population Healthy Nuclei (%),[6],80%
same,Population Hoechst High Intensity Objects (%),[6],5%
same,Population Mitochondria Different-Phenotype (%),[6],38%
same,Population Mitotic Cells (%),[6],54%
same,Population Normal (%),[6],94%
same,Population Tubulin-Different-Phenotype (%),[6],15%
same,Total Cell Count,[6],434
same,Population Apoptotic (%),[7],32%
same,Population Fragmented Nuclei (%),[7],11%
same,Population Healthy Nuclei (%),[7],78%
same,Population Hoechst High Intensity Objects (%),[7],5%
same,Population Membrane Permeable-Phenotype (%),[7],1%
same,Population Mitochondria Different-Phenotype (%),[7],23%
same,Population Mitotic Cells (%),[7],67%
same,Population Normal (%),[7],94%
same,Population Pyknosed Nuclei (%),[7],9%
same,Population Tubulin-Different-Phenotype (%),[7],18%
same,Total Cell Count,[7],621
same,Population Apoptotic (%),[8],29%
same,Population Fragmented Nuclei (%),[8],10%
same,Population Healthy Nuclei (%),[8],81%
same,Population Hoechst High Intensity Objects (%),[8],6%
same,Population Membrane Permeable-Phenotype (%),[8],0%
same,Population Mitochondria Different-Phenotype (%),[8],46%
same,Population Mitotic Cells (%),[8],70%
same,Population Normal (%),[8],93%
same,Population Pyknosed Nuclei (%),[8],7%
same,Total Cell Count,[8],443
same,Population Apoptotic (%),[9],17%
same,Population Fragmented Nuclei (%),[9],16%
same,Population Healthy Nuclei (%),[9],77%
same,Population Hoechst High Intensity Objects (%),[9],2%
same,Population Membrane Permeable-Phenotype (%),[9],3%
same,Population Mitochondria Different-Phenotype (%),[9],13%
same,Population Mitotic Cells (%),[9],82%
same,Population Normal (%),[9],97%
same,Population Pyknosed Nuclei (%),[9],6%
same,Population Tubulin-Different-Phenotype (%),[9],10%
same,Total Cell Count,[9],1005
same,Population Apoptotic (%),[10],33%
same,Population Fragmented Nuclei (%),[10],14%
same,Population Healthy Nuclei (%),[10],79%
same,Population Hoechst High Intensity Objects (%),[10],3%
same,Population Membrane Permeable-Phenotype (%),[10],1%
same,Population Mitochondria Different-Phenotype (%),[10],19%
same,Population Mitotic Cells (%),[10],66%
same,Population Normal (%),[10],96%
same,Population Tubulin-Different-Phenotype (%),[10],7%
same,Total Cell Count,[10],661
same,Population Apoptotic (%),[11],24%
same,Population Fragmented Nuclei (%),[11],19%
same,Population Healthy Nuclei (%),[11],74%
same,Population Hoechst High Intensity Objects (%),[11],3%
same,Population Membrane Permeable-Phenotype (%),[11],1%
same,Population Mitochondria Different-Phenotype (%),[11],13%
same,Population Mitotic Cells (%),[11],75%
same,Population Normal (%),[11],96%
same,Population Pyknosed Nuclei (%),[11],5%
same,Population Tubulin-Different-Phenotype (%),[11],10%
same,Total Cell Count,[11],995
same,Population Apoptotic (%),[12],25%
same,Population Fragmented Nuclei (%),[12],13%
same,Population Healthy Nuclei (%),[12],81%
same,Population Hoechst High Intensity Objects (%),[12],5%
same,Population Mitochondria Different-Phenotype (%),[12],23%
same,Population Normal (%),[12],94%
same,Population Pyknosed Nuclei (%),[12],4%
same,Population Tubulin-Different-Phenotype (%),[12],19%
same,Total Cell Count,[12],600
